Source: PubChem BioAssay (The Scripps Research Institute Molecular Screening Center)
SIAE inh = blocks human sialic acid acetylesterase. AID 1053197. SIAE FP-Rh probe binding, fluorescence polarization. inhibition, % at 9.66 µM. Q9HAT2. 370,000 compounds, 0.69% hits;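 active means inhibition above a cutoff: mean of compounds within the control limits plus 3 SD of those, cut at about 17% in these data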
TCR CD3 inh = human TCR-CD3 binding inhibition; TAMRA-labeled TCR probe fluorescence, biochemical; inhibition, % at 9.4 µM; 360,000 compounds, 0.37% hits; in the data active means inhibition above about 19%;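 further: recombinant mutant TCR 2C K166C tagged with TAMRA read by polarization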
ABHD4 inh = ABHD4 (mouse) inhibition, primary FP screen | Q8VD66 | purified mABHD4, FP-Rh probe fluorescence polarization | inhibition, % at 8.92 µM | 370,000 compounds, 0.54% hits;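 active means inhibition exceeding the mean over every tested compound plus 3 SD, cut at about 30% in these data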
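assay system = mABHD4 protein | compound dosing = single nominal dose of 8.92 µM, 0.89% DMSO final | read-out basis = percent inhibition of probe binding, normalized to plate controls | schedule = Enzyme–compound pre-incubation 45 min, then probe 60 min, both 25 °C | detection = fluorescence polarization, excitation 525 nm, emission 598 nm, BODIPY TMR filters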
rCAG binder = molecules binding r(CAG) RNA repeats | r(CAG) RNA repeat, TO-PRO-1 dye displacement fluorescence | inhibition, % at 3 µM | 370,000 compounds, 1.3% hits | AID 651821;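 active means inhibition above the plate cutoff, the mean of all test compounds on that plate plus 3 SD, cut at about 35% in these data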;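 further: higher means more dye released from RNA so lower well fluorescence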
HTRA1 inh = blocks human HTRA1 serine peptidase | Q92743 | recombinant HTRA1, FP-rhodamine activity-based probe, fluorescence polarization | inhibition, % at 5.96 µM | 340,000 compounds, 0.5% hits | AID 504803; in the data active means inhibition above about 36%
Target sequence (Q92743 whole entry, looked up): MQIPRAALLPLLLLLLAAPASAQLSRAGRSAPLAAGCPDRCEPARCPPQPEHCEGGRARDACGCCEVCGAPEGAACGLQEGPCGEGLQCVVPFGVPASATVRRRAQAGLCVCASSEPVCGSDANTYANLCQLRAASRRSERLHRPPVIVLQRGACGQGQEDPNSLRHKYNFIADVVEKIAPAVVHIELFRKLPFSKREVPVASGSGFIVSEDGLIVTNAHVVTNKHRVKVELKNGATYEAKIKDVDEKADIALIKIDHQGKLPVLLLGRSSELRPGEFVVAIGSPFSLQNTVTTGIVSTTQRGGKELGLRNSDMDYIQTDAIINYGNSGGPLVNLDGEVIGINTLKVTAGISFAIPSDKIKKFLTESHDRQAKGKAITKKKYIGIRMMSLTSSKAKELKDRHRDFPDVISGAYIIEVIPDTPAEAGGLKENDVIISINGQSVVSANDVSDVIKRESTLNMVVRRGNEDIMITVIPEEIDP
rCAG bind conf = r(CAG) RNA repeat binding, confirmation; AID 652065; 4,300 compounds, 70% hits; TO-PRO-1 dye displacement fluorescence; shares compounds with rCAG binder; inhibition, % at 3 µM;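 active means inhibition above a per-plate cutoff, the mean inhibition of sample wells plus 3 SD, cut at about 35% in these data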;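 further: loss of TO-PRO-1 fluorescence as compound displaces dye from 1x1 AA loop RNA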
DNA CAG counter = disrupts DNA CAG TO-PRO-1 complex, flagging rCAG hits | inhibition, % at 3 µM | 4,300 compounds, 94% hits | shares compounds with rCAG binder | d(CAG) DNA oligo TO-PRO-1 dye displacement, fluorescence;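 active means inhibition above its plate's cutoff, the mean test-well inhibition plus 3 SD, cut at about 4.8% in these data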;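 further: hits displace the dye from DNA and so lower well fluorescence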
DNA CAG DR = DNA CAG dye complex inhibition, dose response counter-screen; shares compounds with rCAG binder; DNA CAG/GTC duplex TO-PRO-1 dye displacement fluorescence; IC50, µM; 250 compounds, 20% hits; AID 686960; in the data active means IC50 below about 10 µM
Each line names hits and unclear results; the compound was inactive in the other large screens (follow-up assays come after a bar, where shown). Sampled rows, rich in hits. Any-hit rate of the full collection: about 2.5%.

COC(=O)c1sc(-c2ccc(Cl)cc2)cc1NC(=O)COCC(=O)O	rCAG binder 46 | rCAG bind conf 52 | DNA CAG counter 12 | DNA CAG DR inactive
O=C(Nc1ccccc1N1CCCC1)c1ccccc1Cl	none
O=c1ccc(-c2ccc(S(=O)(=O)Nc3cccc([N+](=O)[O-])c3)s2)n[nH]1	none
O=C(CSc1ncnc2c(-c3ccc(Cl)cc3)nsc12)c1ccccc1	none
O=C(N/N=C/c1cc(Br)cc(Br)c1O)c1cccc(S(=O)(=O)N2CCOCC2)c1	none
O=C(CCC(=O)OCC(F)(F)C(F)F)Nc1ccc(F)cc1F	none
Cc1nn(CCc2nc(-c3ccco3)cs2)c2[nH]c(=O)cc(C(F)(F)F)c12	rCAG binder 58 | rCAG bind conf inactive | DNA CAG counter inactive
Cc1[nH]c(=O)[nH]c(=O)c1NC(=O)c1cccs1	none
FC(F)(F)c1ccccc1Cc1c(-c2ccc(Cl)cc2)nc2ccc(Cl)cn12	rCAG binder 50 (no result: HTRA1 inh) | rCAG bind conf inactive | DNA CAG counter 7.7
CCN=C1S/C(=C\c2ccc(-c3cccc(C(=O)O)c3)o2)C(=O)N1CC	none (no result: SIAE inh, TCR CD3 inh, ABHD4 inh, rCAG binder)
S=C(NCc1ccccc1)NC1CCSc2ccccc21 (stereo unspecified)	rCAG binder 53 | rCAG bind conf inactive | DNA CAG counter inactive
CCC(C)NC(=O)CSc1nc2c(sc(=S)n2-c2cc(Cl)ccc2OC)c(=O)[nH]1 (stereo unspecified)	rCAG binder 46 | rCAG bind conf 38 | DNA CAG counter 8.5
Cc1ccc(S(=O)(=O)Nc2cc(C)cc(CCNC=O)c2C)cc1	none
COc1ccc(NS(=O)(=O)c2c(F)cc(F)c(Cl)c2F)cc1S(=O)(=O)N1CCCCC1	rCAG binder 40 | rCAG bind conf 36 | DNA CAG counter 11
Cc1nc(SCc2ccc(F)cc2)n[nH]1	none
COC(=O)Cc1csc(Nc2ccc(Cl)cc2)n1	none
COc1ccc([C@@H]2CC=C(C(=O)O)[C@H](c3ccccc3)N2S(=O)(=O)c2ccc(C)cc2)cc1OC	none
Cc1ccccc1S(=O)(=O)NC(=O)C1(C)CCN1C(=O)c1ccccc1CCc1ccccc1 (stereo unspecified)	rCAG binder 50 (no result: HTRA1 inh) | rCAG bind conf 41 | DNA CAG counter 10
CCc1ccc(-n2c(=S)sc3c(=O)n(-c4ccccc4C)c(SCC(=O)O)nc32)cc1	rCAG binder 41 | rCAG bind conf 44 | DNA CAG counter 13
COc1cc(C(=S)N2CCOCC2)cc(OC)c1OC(=O)c1cccc(C)c1	none
CC(C)(C)c1ccc(S(=O)(=O)NC(=O)C2(C)CCN2C(=O)Cc2cccc3ccccc23)cc1 (stereo unspecified)	rCAG binder 71 (no result: HTRA1 inh) | rCAG bind conf 62 | DNA CAG counter 25
CC(C)(C)c1ccc(CC(=O)N2CCC2(C)C(=O)NS(=O)(=O)c2ccc(Cl)cc2)cc1 (stereo unspecified)	rCAG binder 37 (no result: HTRA1 inh) | rCAG bind conf 52 | DNA CAG counter 17
C/C(=N/NC(=O)c1sc(NS(=O)(=O)c2ccccc2)nc1C)c1ccccc1	rCAG binder 58 | rCAG bind conf inactive | DNA CAG counter 7.1
Cc1ccc(NC(=O)Cn2c(=O)oc3cc(S(=O)(=O)N4CCC(C)CC4)ccc32)cc1C	rCAG binder 46 | rCAG bind conf 36 | DNA CAG counter 15
Cc1ccccc1-n1c(-c2ccc3ccccc3n2)n[nH]c1=S	none
Cn1cccc1Cc1nnc(SCC(=O)Nc2nccs2)n1C	none
COC(=O)CN(c1ccc(F)cc1)S(=O)(=O)c1ccccc1	none
CC1(C)CC(=O)C2=C(C1)NC1=C(C(=O)c3ccccc31)C2c1ccc(O)cc1 (stereo unspecified)	none
Cc1ccc(NC(=O)CN2C(=O)S/C(=C/c3ccc(-c4cc(C(=O)O)ccc4C)o3)C2=O)cc1C	rCAG binder 46.1 | rCAG bind conf 90.8 | DNA CAG counter 73.8
COc1cc(/C=C(\CCC(=O)O)c2nc3ccccc3s2)ccc1OCC(=O)Nc1c(Cl)cccc1Cl	none
